# Laboratory results as given in ChEMBL document CHEMBL4689842, “EUbOPEN Chemogenomics Library wave 1” (2021).
# System: Fibroblast
# Assay: Multiplex assay against human fibroblast
# Format: toxicity, cell-based
# Outline: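 Tubulin, mitochondrial-mass and membrane-permeability phenotypes are per cents of healthy-nucleus cells. Cells were gated by CellPathfinder machine learning into Hoechst high-intensity objects or normal cells, normal cells into healthy, pyknosed or fragmented nuclei, and pyknosed cells into mitotic or apoptotic. Before that, live cells stained at seeding with Hoechst33342, BioTracker Green Microtubule Cytoskeleton Dye, MitoTracker Red and Annexin V Alexa Fluor 680 were imaged on a CQ1 microscope at 37°C and 5% CO2 after compound addition.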
# [1] = 12 h, 1 µM, compound concentration 1 uM, replicate 1
# [2] = 12 h, 1 µM, compound concentration 1 uM, replicate 2
# [3] = 12 h, 10 µM, compound concentration 10 uM, replicate 1
# [4] = 12 h, 10 µM, compound concentration 10 uM, replicate 2
# [5] = 24 h, 1 µM, compound concentration 1 uM, replicate 1
# [6] = 24 h, 1 µM, compound concentration 1 uM, replicate 2
# [7] = 24 h, 10 µM, compound concentration 10 uM, replicate 1
# [8] = 24 h, 10 µM, compound concentration 10 uM, replicate 2
# [9] = 48 h, 1 µM, compound concentration 1 uM, replicate 1
# [10] = 48 h, 1 µM, compound concentration 1 uM, replicate 2
# [11] = 48 h, 10 µM, compound concentration 10 uM, replicate 1
# [12] = 48 h, 10 µM, compound concentration 10 uM, replicate 2
smiles,measurement,setting,value
COc1cccc([C@@H](C)NCCCc2ccccc2Cl)c1.Cl [TECALCET HYDROCHLORIDE],Population Apoptotic (%),[1],55%
same,Population Fragmented Nuclei (%),[1],20%
same,Population Healthy Nuclei (%),[1],53%
same,Population Hoechst High Intensity Objects (%),[1],9%
same,Population Membrane Permeable-Phenotype (%),[1],22%
same,Population Mitochondria Different-Phenotype (%),[1],4%
same,Population Mitotic Cells (%),[1],44%
same,Population Normal (%),[1],90%
same,Population Pyknosed Nuclei (%),[1],25%
same,Population Tubulin-Different-Phenotype (%),[1],53%
same,Total Cell Count,[1],222
same,Population Apoptotic (%),[2],16%
same,Population Fragmented Nuclei (%),[2],10%
same,Population Healthy Nuclei (%),[2],81%
same,Population Hoechst High Intensity Objects (%),[2],10%
same,Population Membrane Permeable-Phenotype (%),[2],6%
same,Population Mitochondria Different-Phenotype (%),[2],20%
same,Population Mitotic Cells (%),[2],83%
same,Population Normal (%),[2],89%
same,Population Pyknosed Nuclei (%),[2],8%
same,Population Tubulin-Different-Phenotype (%),[2],18%
same,Total Cell Count,[2],70
same,Population Apoptotic (%),[3],62%
same,Population Fragmented Nuclei (%),[3],26%
same,Population Healthy Nuclei (%),[3],43%
same,Population Hoechst High Intensity Objects (%),[3],12%
same,Population Membrane Permeable-Phenotype (%),[3],11%
same,Population Mitochondria Different-Phenotype (%),[3],17%
same,Population Mitotic Cells (%),[3],37%
same,Population Normal (%),[3],87%
same,Population Pyknosed Nuclei (%),[3],29%
same,Population Tubulin-Different-Phenotype (%),[3],71%
same,Total Cell Count,[3],183
same,Population Apoptotic (%),[4],41%
same,Population Fragmented Nuclei (%),[4],7%
same,Population Healthy Nuclei (%),[4],75%
same,Population Hoechst High Intensity Objects (%),[4],5%
same,Population Membrane Permeable-Phenotype (%),[4],18%
same,Population Mitochondria Different-Phenotype (%),[4],90%
same,Population Mitotic Cells (%),[4],58%
same,Population Normal (%),[4],94%
same,Population Pyknosed Nuclei (%),[4],17%
same,Population Tubulin-Different-Phenotype (%),[4],96%
same,Total Cell Count,[4],83
same,Population Apoptotic (%),[5],56%
same,Population Fragmented Nuclei (%),[5],28%
same,Population Healthy Nuclei (%),[5],50%
same,Population Hoechst High Intensity Objects (%),[5],10%
same,Population Membrane Permeable-Phenotype (%),[5],26%
same,Population Mitochondria Different-Phenotype (%),[5],4%
same,Population Mitotic Cells (%),[5],43%
same,Population Normal (%),[5],89%
same,Population Pyknosed Nuclei (%),[5],21%
same,Population Tubulin-Different-Phenotype (%),[5],62%
same,Total Cell Count,[5],217
same,Population Apoptotic (%),[6],77%
same,Population Fragmented Nuclei (%),[6],8%
same,Population Healthy Nuclei (%),[6],80%
same,Population Hoechst High Intensity Objects (%),[6],8%
same,Population Membrane Permeable-Phenotype (%),[6],6%
same,Population Mitochondria Different-Phenotype (%),[6],6%
same,Population Mitotic Cells (%),[6],22%
same,Population Normal (%),[6],91%
same,Population Pyknosed Nuclei (%),[6],10%
same,Population Tubulin-Different-Phenotype (%),[6],12%
same,Total Cell Count,[6],95
same,Population Apoptotic (%),[7],61%
same,Population Fragmented Nuclei (%),[7],25%
same,Population Healthy Nuclei (%),[7],53%
same,Population Hoechst High Intensity Objects (%),[7],17%
same,Population Membrane Permeable-Phenotype (%),[7],13%
same,Population Mitochondria Different-Phenotype (%),[7],31%
same,Population Mitotic Cells (%),[7],38%
same,Population Normal (%),[7],82%
same,Population Pyknosed Nuclei (%),[7],21%
same,Population Tubulin-Different-Phenotype (%),[7],75%
same,Total Cell Count,[7],178
same,Population Apoptotic (%),[8],35%
same,Population Fragmented Nuclei (%),[8],8%
same,Population Healthy Nuclei (%),[8],70%
same,Population Hoechst High Intensity Objects (%),[8],8%
same,Population Membrane Permeable-Phenotype (%),[8],24%
same,Population Mitochondria Different-Phenotype (%),[8],91%
same,Population Mitotic Cells (%),[8],64%
same,Population Normal (%),[8],91%
same,Population Pyknosed Nuclei (%),[8],20%
same,Population Tubulin-Different-Phenotype (%),[8],92%
same,Total Cell Count,[8],97
same,Population Apoptotic (%),[9],54%
same,Population Fragmented Nuclei (%),[9],28%
same,Population Healthy Nuclei (%),[9],60%
same,Population Hoechst High Intensity Objects (%),[9],10%
same,Population Membrane Permeable-Phenotype (%),[9],19%
same,Population Mitochondria Different-Phenotype (%),[9],3%
same,Population Mitotic Cells (%),[9],45%
same,Population Normal (%),[9],89%
same,Population Pyknosed Nuclei (%),[9],10%
same,Population Tubulin-Different-Phenotype (%),[9],42%
same,Total Cell Count,[9],229
same,Population Apoptotic (%),[10],0%
same,Population Healthy Nuclei (%),[10],70%
same,Population Hoechst High Intensity Objects (%),[10],13%
same,Population Membrane Permeable-Phenotype (%),[10],13%
same,Population Mitochondria Different-Phenotype (%),[10],4%
same,Population Mitotic Cells (%),[10],100%
same,Population Normal (%),[10],87%
same,Population Pyknosed Nuclei (%),[10],1%
same,Population Tubulin-Different-Phenotype (%),[10],40%
same,Total Cell Count,[10],100
same,Population Apoptotic (%),[11],76%
same,Population Fragmented Nuclei (%),[11],46%
same,Population Healthy Nuclei (%),[11],45%
same,Population Hoechst High Intensity Objects (%),[11],21%
same,Population Membrane Permeable-Phenotype (%),[11],6%
same,Population Mitochondria Different-Phenotype (%),[11],16%
same,Population Mitotic Cells (%),[11],23%
same,Population Normal (%),[11],78%
same,Population Pyknosed Nuclei (%),[11],8%
same,Population Tubulin-Different-Phenotype (%),[11],60%
same,Total Cell Count,[11],207
same,Population Apoptotic (%),[12],0%
same,Population Fragmented Nuclei (%),[12],56%
same,Population Healthy Nuclei (%),[12],43%
same,Population Hoechst High Intensity Objects (%),[12],15%
same,Population Membrane Permeable-Phenotype (%),[12],0%
same,Population Mitochondria Different-Phenotype (%),[12],12%
same,Population Mitotic Cells (%),[12],100%
same,Population Normal (%),[12],84%
same,Population Pyknosed Nuclei (%),[12],0%
same,Population Tubulin-Different-Phenotype (%),[12],76%
same,Total Cell Count,[12],138
